This passage reports Activity results from ChEMBL document CHEMBL4196093, “Small-Molecule Activator of UNC-51-Like Kinase 1 (ULK1) That Induces Cytoprotective Autophagy for Parkinson's Disease Treatment” (J Med Chem, 2018).

The target of experiment [1] is T1, Serine/threonine-protein kinase ULK1 (Homo sapiens) (UniProt O75385).
T1 sequence (whole entry): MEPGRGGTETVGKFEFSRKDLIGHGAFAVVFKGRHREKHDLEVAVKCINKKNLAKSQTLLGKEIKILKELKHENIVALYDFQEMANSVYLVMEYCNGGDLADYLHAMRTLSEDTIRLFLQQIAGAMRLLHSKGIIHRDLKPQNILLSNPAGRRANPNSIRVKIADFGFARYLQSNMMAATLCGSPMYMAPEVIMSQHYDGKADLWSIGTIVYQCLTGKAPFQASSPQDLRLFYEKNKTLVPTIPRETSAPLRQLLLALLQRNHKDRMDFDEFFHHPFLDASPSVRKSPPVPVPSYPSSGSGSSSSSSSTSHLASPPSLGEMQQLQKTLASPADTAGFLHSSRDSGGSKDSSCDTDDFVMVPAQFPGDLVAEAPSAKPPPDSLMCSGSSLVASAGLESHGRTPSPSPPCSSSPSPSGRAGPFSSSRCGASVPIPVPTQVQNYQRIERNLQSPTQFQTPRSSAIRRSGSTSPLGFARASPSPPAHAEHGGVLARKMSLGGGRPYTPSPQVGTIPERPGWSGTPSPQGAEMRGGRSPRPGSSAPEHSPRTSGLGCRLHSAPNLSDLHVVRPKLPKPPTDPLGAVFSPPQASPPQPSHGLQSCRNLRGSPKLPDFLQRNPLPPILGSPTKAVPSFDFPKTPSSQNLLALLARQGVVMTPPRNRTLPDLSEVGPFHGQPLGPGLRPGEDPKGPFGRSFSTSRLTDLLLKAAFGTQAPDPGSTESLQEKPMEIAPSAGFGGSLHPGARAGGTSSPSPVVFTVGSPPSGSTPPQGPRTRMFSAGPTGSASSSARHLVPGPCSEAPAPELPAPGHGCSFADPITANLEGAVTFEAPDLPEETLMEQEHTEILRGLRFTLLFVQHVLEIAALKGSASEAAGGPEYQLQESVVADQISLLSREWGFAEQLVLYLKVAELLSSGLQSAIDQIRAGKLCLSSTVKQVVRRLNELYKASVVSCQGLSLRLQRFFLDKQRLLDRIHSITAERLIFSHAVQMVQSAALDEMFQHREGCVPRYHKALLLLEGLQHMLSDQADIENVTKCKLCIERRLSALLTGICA
The experiment is described as follows: Induction of human recombinant N-terminal GST tagged-ULK1 (1 to 649 residues) kinase activity expressed in baculovirus infected insect Sf9 cells at 100 nM using MBP as substrate after 60 mins by ADP-glo assay relative to control. Put shortly:
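Recombinant human ULK1 (10 ng) with MBP (0.1 µg/µl)/10 µM ATP and compound at 100 nM in 40 mM Tris pH 7.5, 20 mM MgCl2, 50 µM DTT, 0.1 mg/ml BSA. Incubated 60 min at room temperature; ADP-Glo luminescence read. Three independent experiments, mean ± SEM.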
On the technique in general: ADP-Glo first removes unused ATP, then detects ADP through luciferase.

The target in experiment [2] is T1, Serine/threonine-protein kinase ULK1 (Homo sapiens). In words: Induction of ULK1-mediated autophagy in human SH-SY5Y cells at 1 uM after 6 hrs by MDC-staining based flow cytometric analysis relative to control. Type of experiment: cell-based. Put shortly: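 Autophagy scored as percentage of MDC-positive SH-SY5Y cells by flow cytometry after 1 µM compound; mean ± SEM.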
(Flow cytometry measures light scatter and fluorescence of single cells or particles in a stream.)

With `Cc1ccccc1NC(=O)[C@H](NCCc1cc(Cl)ccc1O)c1ccccc1`, the Activity is 146% in experiment [1] and 15.3% in experiment [2].

Take `Cc1ccccc1NC(=O)[C@H](NC(=O)Nc1cccc2ccccc12)c1ccccc1`: the Activity in experiment [1] stood at 146%; in experiment [2], 24.4%.

As to `Cc1ccccc1NC(=O)[C@H](NC(=S)Nc1cc(C(F)(F)F)cc(C(F)(F)F)c1)c1ccccc1`, the Activity in experiment [1] was 205%; in experiment [2], 43.1%.

Take `O=C(Nc1cccc(Cl)c1)N[C@@H](C(=O)Nc1cccc(Br)c1)c1ccccc1`: the results for the Activity in experiment [1] and in experiment [2] were 152% and 24.1%, respectively.

As to `CN1CCN(CC(OC(=O)c2ccccc2C(F)(F)F)c2ccccc2)CC1` (centres undefined), the Activity in experiment [1] was 151%; in experiment [2], 10%.

For the compound `Cc1cccc(C)c1NC(=O)N[C@@H](C(=O)N[C@H](C)c1ccccc1)c1ccccc1`, the Activity was found to be 144% in experiment [1] and 16.2% in experiment [2].

Regarding `Cc1ccc(NC(=O)N[C@@H](C(=O)Nc2cccc(Br)c2)c2ccccc2)cc1`, the figures for the Activity in experiment [1] and in experiment [2] were 147% and 25.4%, respectively.

On to `CN1CCN(CC(OC(=O)c2ccc3ncccc3c2)c2ccccc2)CC1` (centres undefined), for which the figures for the Activity in experiment [1] and in experiment [2] were 181% and 12.5%, respectively.

As to `Cc1ccccc1NC(=O)[C@H](NC(=S)Nc1ccccc1)c1ccccc1`, the Activity in experiment [1] worked out at 179%; in experiment [2], 36.2%.

Consider `COc1ccc(NC(=O)N[C@@H](C(=O)Nc2ccccc2C)c2ccccc2)cc1`, for which the Activity was 158% in experiment [1] and 30.4% in experiment [2].

In the case of `O=C(Nc1cccc(Br)c1)[C@H](NC(=S)Nc1ccccc1)c1ccccc1`, the Activity in experiment [1] amounted to 176%; in experiment [2], 32.9%.

Consider `CN1CCN(CC(OC(=O)c2ccccc2)c2ccccc2)CC1` (centres undefined), for which the Activity in experiment [1] amounted to 156%; in experiment [2], 9.59%.

As for `Cc1ccccc1NC(=O)[C@H](NCCc1ccc(O)cc1)c1ccccc1`, the Activity in experiment [1] came out at 158%; in experiment [2], 21%.

For `COc1ccc(N2CCN(CC(OC(=O)c3ccc(C(F)(F)F)cc3)c3ccccc3)CC2)cc1` (centres undefined), the Activity in experiment [1] worked out at 171%; in experiment [2], 14.2%.

Regarding `Cc1ccc(NC(=O)N[C@@H](C(=O)Nc2ccccc2C)c2ccccc2)cc1`, the results for the Activity in experiment [1] and in experiment [2] were 174% and 34.9%, respectively.

Regarding `Cc1ccccc1NC(=O)[C@H](NC(=O)Nc1ccccc1Cl)c1ccccc1`, the Activity amounted to 30.4% in experiment [1] and 36.8% in experiment [2].

Regarding `COc1ccc(CCNC(=O)N[C@@H](C(=O)Nc2cccc(Cl)c2)c2ccccc2)cc1OC`, the Activity in experiment [1] is 168%; in experiment [2] it was 31.1%.

Regarding `COc1ccc(NC(=O)N[C@@H](C(=O)N[C@H](C)c2ccccc2)c2ccccc2)cc1`, the Activity in experiment [1] worked out at 145%; in experiment [2], 19.2%.

Consider `COc1ccc(CC(=O)OC(CN2CCN(C)CC2)c2ccccc2)cc1OC` (centres undefined), for which the Activity in experiment [1] stood at 139%; in experiment [2] it was 6.22%.

For the compound `O=C(Nc1cccc2ccccc12)N[C@@H](C(=O)Nc1cccc(Br)c1)c1ccccc1`, the Activity in experiment [1] was determined as 150%; in experiment [2], 24.6%.

Take `CN1CCN(CC(OC(=O)c2ccccc2F)c2ccccc2)CC1` (centres undefined): the Activity came out at 149% in experiment [1] and 6.56% in experiment [2].

In the case of `O=C(Nc1cc(F)ccc1F)[C@H](NC(=S)Nc1ccccc1)c1ccccc1`, the results for the Activity in experiment [1] and in experiment [2] were 197% and 39.4%, respectively.

On to `COc1ccc(CCNC(=O)N[C@@H](C(=O)Nc2cccc3ccccc23)c2ccccc2)cc1OC`, for which the figures for the Activity in experiment [1] and in experiment [2] were 139% and 20.9%, respectively.

Turning to `Cc1ccccc1NC(=O)[C@H](NCCc1ccc([N+](=O)[O-])cc1)c1ccccc1`, the figures for the Activity in experiment [1] and in experiment [2] were 142% and 16.6%, respectively.

For `Cc1cccc(C)c1NC(=O)N[C@@H](C(=O)Nc1cccc(Br)c1)c1ccccc1`, the values for the Activity in experiment [1] and in experiment [2] were 155% and 27.1%, respectively.

On to `COc1ccc(N2CCN(CC(OC(=O)c3cccc(C(F)(F)F)c3)c3ccccc3)CC2)cc1` (centres undefined), for which the Activity in experiment [1] came to 162%; in experiment [2], 11.6%.

Take `COc1ccc(NC(=O)N[C@@H](C(=O)N[C@H](C)c2cc(F)ccc2F)c2ccccc2)cc1`: the Activity turned out to be 153% in experiment [1] and 30.9% in experiment [2].

Turning to `Cc1ccccc1NC(=O)[C@H](NC(=O)Nc1ccc(C(F)(F)F)cc1)c1ccccc1`, the Activity in experiment [1] was 183%; in experiment [2], 38.4%.

Regarding `C[C@@H](NC(=O)[C@H](NC(=O)Nc1cccc2ccccc12)c1ccccc1)c1ccccc1`, the Activity in experiment [1] was found to be 149%; in experiment [2], 19.6%.

`Cc1ccccc1NC(=O)[C@H](NCCc1ccc2[nH]ccc2c1)c1ccccc1`: the Activity came out at 144% in experiment [1] and 16.8% in experiment [2].

In the case of `C[C@@H](NC(=O)[C@H](NC(=S)Nc1ccccc1)c1ccccc1)c1ccccc1`, the results for the Activity in experiment [1] and in experiment [2] were 169% and 32.2%, respectively.

As for `COc1ccc(CCNC(=O)N[C@@H](C(=O)Nc2ccccc2Cl)c2ccccc2)cc1OC`, the Activity in experiment [1] was found to be 152%; in experiment [2] it was 27.9%.

Regarding `COc1ccc(CCNC(=O)N[C@@H](C(=O)Nc2c(C)cccc2C)c2ccccc2)cc1OC`, the Activity in experiment [1] is 144%; in experiment [2] it was 23.2%.

For the compound `COc1ccc(CCN[C@@H](C(=O)Nc2ccc(F)cc2F)c2ccccc2)cc1OC`, the Activity in experiment [1] was 151%; in experiment [2] it was 22.4%.

For `O=C(Nc1ccc(F)cc1F)[C@H](NCCc1cccc2ccccc12)c1ccccc1`, the Activity in experiment [1] turned out to be 168%; in experiment [2], 26.2%.

For the compound `O=C(Nc1ccc(C(F)(F)F)cc1)N[C@@H](C(=O)Nc1cc(F)ccc1F)c1ccccc1`, the Activity in experiment [1] was 227%; in experiment [2], 43.6%.

With `Cc1ccccc1NC(=O)[C@H](NCCc1ccc(N(C)C)cc1)c1ccccc1`, the results for the Activity in experiment [1] and in experiment [2] were 143% and 13.5%, respectively.

With `COc1cccc(CCN[C@@H](C(=O)Nc2ccccc2C)c2ccccc2)c1`, the Activity was 140% in experiment [1] and 16.2% in experiment [2].

On to `COc1ccc(NC(=O)[C@H](NC(=O)NCCc2ccc(OC)c(OC)c2)c2ccccc2)cc1`, for which the Activity in experiment [1] turned out to be 141%; in experiment [2] it was 21.1%.

On to `O=C(Nc1ccc(F)cc1F)[C@H](NCCc1ccc(Cl)c(Cl)c1)c1ccccc1`, for which the figures for the Activity in experiment [1] and in experiment [2] were 174% and 31.4%, respectively.

Turning to `CN1CCN(CC(OC(=O)Cc2ccccn2)c2ccccc2)CC1` (centres undefined), the values for the Activity in experiment [1] and in experiment [2] were 143% and 9.99%, respectively.

For `COc1ccc(CCNC(=S)N[C@@H](C(=O)Nc2cc(C(F)(F)F)cc(C(F)(F)F)c2)c2ccccc2)cc1OC`, the Activity in experiment [1] amounted to 184%; in experiment [2], 39%.

Take `Cc1ccc(CCN[C@@H](C(=O)Nc2ccccc2C)c2ccccc2)cc1`: the Activity was 139% in experiment [1] and 13.8% in experiment [2].

As for `O=C(Nc1ccc(C(F)(F)F)cc1)N[C@@H](C(=O)Nc1cccc(Br)c1)c1ccccc1`, the Activity in experiment [1] came to 179%; in experiment [2], 33.6%.

Regarding `Cc1ccccc1NC(=O)[C@H](NCCc1cccc2ccccc12)c1ccccc1`, the Activity in experiment [1] was 137%; in experiment [2] it was 11%.

`CN1CCN(CC(OC(=O)c2cccc(Br)c2)c2ccccc2)CC1` (centres undefined): the results for the Activity in experiment [1] and in experiment [2] were 159% and 11.4%, respectively.

With `O=C(Nc1cccc(Br)c1)[C@H](NC(=S)Nc1cc(C(F)(F)F)cc(C(F)(F)F)c1)c1ccccc1`, the Activity in experiment [1] worked out at 217%; in experiment [2] it was 39.6%.

In the case of `COc1ccc(N2CCN(CC(OC(=O)c3ccc(Cl)cc3Cl)c3ccccc3)CC2)cc1` (centres undefined), the Activity came to 150% in experiment [1] and 11.8% in experiment [2].

Turning to `CN1CCN(CC(OC(=O)c2ccc(-c3ccccc3)cc2)c2ccccc2)CC1` (centres undefined), the Activity in experiment [1] came to 142%; in experiment [2] it was 7.41%.

For `COc1ccc(N2CCN(CC(OC(=O)c3ccccc3F)c3ccccc3)CC2)cc1` (centres undefined), the Activity came out at 152% in experiment [1] and 11.8% in experiment [2].

Take `O=C(Nc1ccc(F)cc1F)[C@H](NCCc1cccc(F)c1)c1ccccc1`: the Activity in experiment [1] was determined as 161%; in experiment [2] it was 23.4%.

`O=C(Nc1ccc(F)cc1F)[C@H](NCCc1ccc(O)cc1)c1ccccc1`: the figures for the Activity in experiment [1] and in experiment [2] were 198% and 32.1%, respectively.
